# In the M2OR odorant receptor database:
# How the values were obtained:
# Details in all cases: stereoisomer not certain
# [1] = biological target: T1, OR5M3 (Homo sapiens) (UniProt Q8NGP4)
# T1 sequence (whole entry): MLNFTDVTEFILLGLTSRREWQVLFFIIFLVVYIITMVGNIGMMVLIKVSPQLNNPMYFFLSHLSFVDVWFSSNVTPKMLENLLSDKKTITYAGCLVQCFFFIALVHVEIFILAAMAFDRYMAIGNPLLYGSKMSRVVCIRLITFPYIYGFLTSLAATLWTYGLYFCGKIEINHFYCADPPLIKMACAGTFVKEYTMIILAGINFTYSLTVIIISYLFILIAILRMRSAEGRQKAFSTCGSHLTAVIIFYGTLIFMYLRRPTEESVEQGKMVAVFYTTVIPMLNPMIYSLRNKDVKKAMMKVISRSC
# In short: (§1)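 Values were gathered from published papers (main text and supplementary material), with extra details requested from the original authors when needed, and checked for typos and inconsistencies. Each receptor–molecule pair is called responsive (active) if the original authors judged the measured signal statistically different from baseline, and non-responsive (inactive) otherwise. Assay methods varied by source, often transient mammalian cell-line luciferase assays. Recorded details include cell line, G-protein, co-transfected protein and tags.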
# [2] = system: OR5M1 T295R M301I
# In short: as §1
# [3] = biological target: OR5M10 (Homo sapiens) (UniProt Q6IEU7)
# Chain of OR5M10 (Homo sapiens) (Q6IEU7 whole entry): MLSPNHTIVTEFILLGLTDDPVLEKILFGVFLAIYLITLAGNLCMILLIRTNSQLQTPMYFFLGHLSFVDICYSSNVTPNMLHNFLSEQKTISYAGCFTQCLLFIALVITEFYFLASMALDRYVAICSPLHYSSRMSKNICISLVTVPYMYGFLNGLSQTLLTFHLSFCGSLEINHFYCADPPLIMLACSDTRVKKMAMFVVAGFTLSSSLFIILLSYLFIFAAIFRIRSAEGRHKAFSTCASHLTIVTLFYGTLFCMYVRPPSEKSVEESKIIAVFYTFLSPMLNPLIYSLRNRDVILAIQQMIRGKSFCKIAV
# In short: as §1
# [4] = biological target: OR5M11 (Homo sapiens) (UniProt Q96RB7)
# Chain of OR5M11 (Homo sapiens) (Q96RB7 whole entry): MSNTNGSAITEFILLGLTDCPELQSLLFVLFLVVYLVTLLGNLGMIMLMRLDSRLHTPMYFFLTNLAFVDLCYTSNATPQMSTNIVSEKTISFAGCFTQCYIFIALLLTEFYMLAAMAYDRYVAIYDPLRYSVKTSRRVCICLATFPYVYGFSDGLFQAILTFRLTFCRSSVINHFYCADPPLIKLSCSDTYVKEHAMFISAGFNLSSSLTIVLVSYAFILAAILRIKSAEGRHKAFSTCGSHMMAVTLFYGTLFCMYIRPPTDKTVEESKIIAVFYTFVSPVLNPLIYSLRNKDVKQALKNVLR
# In short: as §1
# [5] = system: OR5M3 N3Y A156T
# In short: as §1
# [6] = biological target: OR5M8 (Homo sapiens) (UniProt Q8NGP6)
# Chain of OR5M8 (Homo sapiens) (Q8NGP6 whole entry): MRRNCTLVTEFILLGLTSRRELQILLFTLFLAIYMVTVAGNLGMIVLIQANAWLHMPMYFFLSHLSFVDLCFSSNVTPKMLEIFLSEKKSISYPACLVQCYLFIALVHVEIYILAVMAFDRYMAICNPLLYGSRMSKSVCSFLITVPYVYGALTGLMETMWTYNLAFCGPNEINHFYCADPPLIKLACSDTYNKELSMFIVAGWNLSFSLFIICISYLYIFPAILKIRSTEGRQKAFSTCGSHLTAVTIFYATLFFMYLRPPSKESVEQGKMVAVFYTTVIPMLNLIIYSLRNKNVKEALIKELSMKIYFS
# In short: as §1
# [7] = biological target: OR5M9 (Homo sapiens) (UniProt Q8NGP3)
# Chain of OR5M9 (Homo sapiens) (Q8NGP3 whole entry): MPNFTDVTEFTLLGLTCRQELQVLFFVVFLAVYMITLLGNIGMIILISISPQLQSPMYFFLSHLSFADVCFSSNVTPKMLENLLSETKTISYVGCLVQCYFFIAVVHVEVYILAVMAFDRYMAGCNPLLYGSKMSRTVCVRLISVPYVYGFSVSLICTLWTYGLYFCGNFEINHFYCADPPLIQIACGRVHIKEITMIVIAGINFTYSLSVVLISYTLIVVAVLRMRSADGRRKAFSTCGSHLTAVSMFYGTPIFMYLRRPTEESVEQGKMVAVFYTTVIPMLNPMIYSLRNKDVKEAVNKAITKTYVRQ
# In short: as §1
# [8] = system: OR5MA L2F C311H
# In short: as §1
# [9] = system: OR5MA L2F Q54H C311H
# In short: as §1
# [10] = biological target: OR5P2 (Homo sapiens) (UniProt Q8WZ92)
# Chain of OR5P2 (Homo sapiens) (Q8WZ92 whole entry): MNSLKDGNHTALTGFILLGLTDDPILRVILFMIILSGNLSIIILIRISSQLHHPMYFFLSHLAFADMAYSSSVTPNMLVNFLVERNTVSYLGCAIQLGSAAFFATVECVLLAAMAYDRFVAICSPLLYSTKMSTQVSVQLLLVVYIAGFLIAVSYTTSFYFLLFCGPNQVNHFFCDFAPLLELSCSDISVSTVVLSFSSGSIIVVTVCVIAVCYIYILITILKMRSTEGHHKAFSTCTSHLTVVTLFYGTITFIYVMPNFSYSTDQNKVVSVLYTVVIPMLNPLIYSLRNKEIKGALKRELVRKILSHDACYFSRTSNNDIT
# In short: as §1
structure (smiles),measurement,setting,value
O=Cc1ccc2c(c1)OCO2,odorant receptor agonist call,[1],inactive
C=CCc1ccc(OC)cc1,odorant receptor agonist call,[1],inactive
COc1ccc(C=O)cc1,odorant receptor agonist call,[1],inactive
C=CCOC(=O)Cc1ccccc1,odorant receptor agonist call,[2],inactive
same,odorant receptor agonist call,[3],inactive
same,odorant receptor agonist call,[4],inactive
same,odorant receptor agonist call,[1],inactive
same,odorant receptor agonist call,[5],inactive
same,odorant receptor agonist call,[6],inactive
same,odorant receptor agonist call,[7],inactive
same,odorant receptor agonist call,[8],inactive
same,odorant receptor agonist call,[9],inactive
same,odorant receptor agonist call,[10],inactive
NCC(=O)c1ccccc1,odorant receptor agonist call,[1],inactive
CSSC,odorant receptor agonist call,[1],inactive
CCOC(=O)Cc1ccccc1,odorant receptor agonist call,[1],inactive
C=CCSSCC=C,odorant receptor agonist call,[1],inactive
SCc1ccco1,odorant receptor agonist call,[1],inactive
Cc1ccccc1O,odorant receptor agonist call,[1],inactive
Cc1c([N+](=O)[O-])c(C)c([N+](=O)[O-])c(C(C)(C)C)c1[N+](=O)[O-],odorant receptor agonist call,[3],inactive
same,odorant receptor agonist call,[4],inactive
same,odorant receptor agonist call,[1],inactive
same,odorant receptor agonist call,[6],inactive
same,odorant receptor agonist call,[7],inactive
same,odorant receptor agonist call,[10],inactive
Cc1ccc(O)c(C)c1,odorant receptor agonist call,[1],inactive
